STEP block: STEP (human) phosphatase inhibition; P54829; inhibition, % at 20 µM; 360,000 compounds, 0.25% hits; AID 588621; recombinant STEP, OMFP fluorogenic substrate, fluorescence;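 active means inhibition at 20 µM, scaled per plate between control wells, above about 37%, limit read from the data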;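 further: 0% = DMSO with enzyme and substrate and 100% = substrate only without enzyme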
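Assay system: isolated STEP enzyme. Buffer or medium: pH 6.0 Bis-Tris with DTT and Tween 20. Also added: fluorogenic phosphatase substrate OMFP at 25 µM final. Dosing: 20 µM, 1% DMSO. Timing: 20 min reaction, room temperature, in the dark. Measured by: fluorescence intensity, excitation 480 nm, emission 540 nm. Evaluation: normalized % inhibition.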
Rpn11 inh: inhibitors of human proteasome Rpn11 | human 26S proteasome, Ub4-pepOG fluorescence polarization; 20S core pre-blocked with epoxomicin | O00487 | AID 588493 | 360,000 compounds, 0.59% hits | inhibition, % at 20 µM;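 active means inhibition at 20 µM, scaled to each plate's controls, above about 33%, limit read from the data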
Target sequence (O00487 whole entry, looked up): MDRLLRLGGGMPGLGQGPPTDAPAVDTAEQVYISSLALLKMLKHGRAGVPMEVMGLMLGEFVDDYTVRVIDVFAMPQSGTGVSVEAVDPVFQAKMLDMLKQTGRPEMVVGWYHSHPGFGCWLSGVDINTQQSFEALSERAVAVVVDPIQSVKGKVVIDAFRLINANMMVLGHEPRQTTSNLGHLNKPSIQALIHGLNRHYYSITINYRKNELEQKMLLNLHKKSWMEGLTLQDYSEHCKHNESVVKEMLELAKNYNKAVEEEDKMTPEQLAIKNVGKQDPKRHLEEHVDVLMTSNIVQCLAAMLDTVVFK
SUMO1 PPI mod: alters human SUMO1 binding to SIM partners; 360,000 compounds, 0.33% hits; SUMO1 binding to a labelled peptide, TR-FRET, 1 h; inhibition, % at 20 µM; in the data active means inhibition above about 37%
LMPTP block: LMPTP (human) inhibition | 360,000 compounds, 0.22% hits | inhibition, % at 20 µM | AID 651560 | P24666 | recombinant LMPTP-A, OMFP fluorogenic substrate, fluorescence intensity;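 active means compounds that cut the enzyme signal by at least half of the control window in the single-dose screen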;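 further: plate controls were DMSO wells with enzyme plus substrate for no effect and substrate without enzyme for full effect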
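material = LMPTP-A | quantity = 0.625 nM enzyme | reagent = OMFP substrate, 400 µM final | buffer or medium = Bis-Tris pH 6.0, DTT, detergent | detection = endpoint fluorescence intensity from OMFP dephosphorylation | dosing = single 20 µM dose | read-out basis = % inhibition relative to no-enzyme and uninhibited control wells | control set = no-enzyme and uninhibited controls | timing = 50 min at room temperature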
Scp-1 inhibitor: inhibitors of human Scp-1 phosphatase | Q9GZU7 | Recombinant Scp1, phosphopeptide, malachite green phosphate absorbance | inhibition, % at 20 µM | 340,000 compounds, 0.88% hits | AID 493091;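 active means inhibition above about 50% at 20 µM, limit read from the data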;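 further: plate controls were DMSO wells with enzyme for no effect and wells lacking enzyme for full effect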
Target sequence (Q9GZU7 76-261 limits assumed): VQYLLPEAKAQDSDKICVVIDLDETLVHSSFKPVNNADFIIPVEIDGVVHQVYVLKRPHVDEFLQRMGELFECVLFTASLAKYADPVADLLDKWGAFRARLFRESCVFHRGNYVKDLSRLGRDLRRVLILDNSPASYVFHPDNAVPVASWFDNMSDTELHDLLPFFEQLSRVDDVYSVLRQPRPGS
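Material – SCP-1 phosphatase catalytic domain, residues 76-261 · Buffer or medium – Acidic Tris acetate buffer with magnesium and detergent · Also added – Phospho 17-mer peptide substrate · Compound – single 20 µM dose, 1% DMSO · Times – 45 min room-temperature reaction, 5 min colour, 30 min stabiliser · Technique – Phosphate-binding colour reagent, absorbance read at 630 nm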
DNMT1 block: DNMT1 (human) enzyme inhibition | P26358 | DNMT1 molecular beacon, Hinp1I cleavage, fluorescence | inhibition (reported as % activation of signal), % at 10 µM | 360,000 compounds, 0.83% hits | AID 588458; in the data active means inhibition above about 50%
Starred values were filed as active, the others as inactive; i = inactive; . = no result given; + = active, no number. In the library only some 2.3% were active in any assay of this set; here they are far more common.

SMILES | STEP block | Rpn11 inh | SUMO1 PPI mod | LMPTP block | Scp-1 inhibitor | DNMT1 block
Cn1cc(Cl)c(C(=O)Nc2nc3ccccc3s2)n1 | 1 | -2 | -3 | -1 | -8 | -3
O=C(CO/N=C\c1ccccc1)Nc1ccccc1C(=O)N1CCOCC1 | -2 | -2 | 0 | 1 | -7 | 3
O=C(O[C@@H]1OC2COC(=O)c3cc(O)c(O)c(O)c3-c3c(cc(O)c(O)c3O)C(=O)O[C@@H]([C@H]1O)[C@@H]2O)c1cc(O)c(O)c(O)c1 | 11 | . | 46* | 14 | 50* | 90*
O=C(Nc1cccc(Cl)c1)c1cc(N=Nc2ccc([N+](=O)[O-])cc2Cl)ccc1O | 32 | . | 100* | 12 | 71* | -22
O=S(=O)(Nc1cc2nc3ccccc3nc2n1Cc1ccccc1)c1ccc(Cl)cc1 | -13 | -2 | 51* | 38 | -14 | 89*
COc1ccc(C(=O)N2CCOC2CNC(=O)C(=O)NCc2ccco2)cc1 (configuration not stated) | -4 | -2 | 0 | -1 | -3 | 1
Oc1ccc(NCc2ccccc2OCc2ccccc2)cc1 | 3 | 0 | 57* | 24 | -10 | -22
COc1ccc(-c2nnc(SCc3ccc(C(=O)O)cc3)n2N)cc1 | 1 | 2 | 2 | -1 | -8 | 0
CN(Cc1nc(Cc2ccccc2F)no1)Cc1cccc2ncccc12 | -2 | 5 | 3 | 0 | -5 | 2
Cc1cccc2nc(-c3ccccc3)nc(N[C@@H](CO)c3ccccc3)c12 | 2 | 2 | -3 | 54* | -11 | -13
CN(C)c1ccc(/C=C(\C#N)c2ccccc2)cc1 | 1 | -3 | -11 | 4 | -17 | -2
OCCCNc1c2ccccc2nc2ccccc12 | -1 | 1 | -31 | 26 | -4 | 67*
O=C(CN1C(=O)NC2(CCc3ccccc32)C1=O)Nc1ccc(Br)cc1F (configuration not stated) | -2 | 3 | -3 | 0 | -1 | 5
C/C=C/C(=O)Nc1cccc(C2=NOC3(C2)C[C@@H](C(N)=O)N(C(=O)c2cc([N+](=O)[O-])cc([N+](=O)[O-])c2C)C3)c1 (some centres not stated) | -3 | -3 | -28 | -2 | 2 | 4
CC(C)(C)NC(=O)CN(C(=O)c1csnn1)c1cccc2c1CCCC2 | 1 | -1 | -1 | -2 | -10 | 0
Nc1c(/C=C2/C=CC(=O)C(O)=C2)c(=O)nc2sc(CC(=O)N3CCOCC3)nn12 | 2 | 27 | -6 | 2 | 71* | 19
O=C(O)CCCN1C(=O)/C(=C/C=C/c2ccco2)SC1=S | 54* | . | 103* | 35 | 97* | 87*
COc1cc(CN2CCNC(=O)C2CC(=O)N(Cc2nccn2C)C(C)C)cc(OC)c1 (configuration not stated) | -1 | -3 | -2 | 8 | -11 | 9
COc1ccc2nc(-n3c(O)c(C4=c5ccccc5=NC4=O)[nH]c3=S)sc2c1 | 3 | -15 | 10 | 15 | 85* | 0
CCCCn1c(N)c(S(=O)(=O)c2ccc(C)cc2)c2nc3ccccc3nc21 | -3 | 18 | 39* | 5 | 3 | -27
Nc1ccc(C(=O)Nc2nc3ccccc3s2)cc1 | 0 | -5 | 2 | -1 | 60* | -4
Cc1cc(NC(=O)CCC(=O)N(c2cccnc2)C(C(=O)NC2CCCC2)c2ccccc2)no1 (configuration not stated) | -2 | -2 | -1 | -1 | 17 | -1
Cn1c(N)c(N2CCCCC2)c(=O)n(CC(=O)Nc2ccc(Cl)c(Cl)c2)c1=O | -2 | 3 | 56* | -1 | -3 | -5
Cc1ccc(NS(=O)(=O)c2c(C)[nH]c(C)c2C(=O)N2CCCCC2)cc1F | -1 | -2 | -6 | 0 | -2 | 1
NC(=O)c1ccc(NCCc2cccs2)cc1 | -1 | -1 | 39* | -1 | . | -3
O=C(O)C1Cc2ccccc2CN1C(=O)COc1ccc(Cl)cc1Cl (configuration not stated) | 1 | 4 | 12 | -2 | 30 | 6
COc1cc(/C=C2/C(=O)NN(c3cccc(Cl)c3)C2=O)cc(OC)c1O | 4 | . | -25 | 1 | 13 | -3
CN(C)CCCN1C(=O)c2cccc3c([N+](=O)[O-])ccc(c23)C1=O | -3 | -53 | -27 | 1 | -2 | 69*

High-throughput results: PubChem BioAssay, Sanford-Burnham Center for Chemical Genomics
